Assay results reported in ChEMBL document CHEMBL4000209, “Chemical synthesis and biological evaluation of ω-hydroxy polyunsaturated fatty acids” (Bioorg Med Chem Lett, 2017).
Activity calls are given as the source filed them.

Key:
Rattus norvegicus [1] = experiment: Induction of mechanical allodynia in Sprague-Dawley rat assessed as decrease in withdrawal threshold at 1 ug administered as intraplantar injection measured up to 150 mins post dose by Von Frey assay; design: scale not given: the % may be the effect or the level left; settings: in vivo, other, 2.5 h
Outline: (§1)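 Naive male Sprague Dawley rats, n = 6; methyl esters given by intraplantar injection in 1:9 EtOH/saline. Mechanical withdrawal thresholds measured with an electronic von Frey aesthesiometer over a time course, ipsilateral and contralateral paws. Data analysed by two-way ANOVA with Holm-Sidak post hoc test.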

[2] = target: Transient receptor potential cation channel subfamily V member 1 (Mus musculus) (UniProt Q704Y3); experiment: Agonist activity at recombinant mouse TRPV1 expressed in HEK293 cells assessed as increase in calcium influx at 10 uM measured for 380 sec by Fluo-4 dye based FLIPR assay; type: cell-based
Chain of Transient receptor potential cation channel subfamily V member 1 (Mus musculus) (Q704Y3 whole entry): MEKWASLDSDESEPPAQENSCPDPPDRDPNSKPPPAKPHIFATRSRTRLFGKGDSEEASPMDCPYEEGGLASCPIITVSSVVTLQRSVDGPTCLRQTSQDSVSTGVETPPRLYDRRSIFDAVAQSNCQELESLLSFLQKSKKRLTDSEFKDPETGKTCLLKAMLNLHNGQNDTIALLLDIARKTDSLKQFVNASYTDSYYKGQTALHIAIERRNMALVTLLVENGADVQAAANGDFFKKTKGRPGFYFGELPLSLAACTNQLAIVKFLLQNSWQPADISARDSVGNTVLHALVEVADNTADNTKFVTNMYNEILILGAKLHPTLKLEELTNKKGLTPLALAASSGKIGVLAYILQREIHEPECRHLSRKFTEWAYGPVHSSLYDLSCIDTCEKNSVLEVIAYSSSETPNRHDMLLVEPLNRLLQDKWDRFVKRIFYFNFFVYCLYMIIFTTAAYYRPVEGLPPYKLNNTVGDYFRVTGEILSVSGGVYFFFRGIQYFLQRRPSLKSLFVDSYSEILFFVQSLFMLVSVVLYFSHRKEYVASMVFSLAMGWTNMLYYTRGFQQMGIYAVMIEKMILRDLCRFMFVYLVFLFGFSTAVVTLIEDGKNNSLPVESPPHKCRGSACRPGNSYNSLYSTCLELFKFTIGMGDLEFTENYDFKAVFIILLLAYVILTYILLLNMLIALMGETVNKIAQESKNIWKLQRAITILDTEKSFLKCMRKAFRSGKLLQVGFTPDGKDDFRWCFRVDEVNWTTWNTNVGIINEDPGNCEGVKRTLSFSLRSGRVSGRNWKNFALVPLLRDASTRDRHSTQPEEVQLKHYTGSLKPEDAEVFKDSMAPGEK
Outline: (§2)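 mTRPV1-transfected HEK293 cells; Ca2+ influx followed over time and quantified as area under the curve; capsaicin as positive control. Experiments repeated twice, each in triplicate.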

[3] = target: T1, Prostaglandin G/H synthase 1 (Ovis aries) (UniProt P05979); experiment: Inhibition of ovine COX1 at 100 uM using arachidonic acid as substrate after 2 mins by fluorometric substrate-based fluorescence assay relative to control
T1 sequence (whole entry): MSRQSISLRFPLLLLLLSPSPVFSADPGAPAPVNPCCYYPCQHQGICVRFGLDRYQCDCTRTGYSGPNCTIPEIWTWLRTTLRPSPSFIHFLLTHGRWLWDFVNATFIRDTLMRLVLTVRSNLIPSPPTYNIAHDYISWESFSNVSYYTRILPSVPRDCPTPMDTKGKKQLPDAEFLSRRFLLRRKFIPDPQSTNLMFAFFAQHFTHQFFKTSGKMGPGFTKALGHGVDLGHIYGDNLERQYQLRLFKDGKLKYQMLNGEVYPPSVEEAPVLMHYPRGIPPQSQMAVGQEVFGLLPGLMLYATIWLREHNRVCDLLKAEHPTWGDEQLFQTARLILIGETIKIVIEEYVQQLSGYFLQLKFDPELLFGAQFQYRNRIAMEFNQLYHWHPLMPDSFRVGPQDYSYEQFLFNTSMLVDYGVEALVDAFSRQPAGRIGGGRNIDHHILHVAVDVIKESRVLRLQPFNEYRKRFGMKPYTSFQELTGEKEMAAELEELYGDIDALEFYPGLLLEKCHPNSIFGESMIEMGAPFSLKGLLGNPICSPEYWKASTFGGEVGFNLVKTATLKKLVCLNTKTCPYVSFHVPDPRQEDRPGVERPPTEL

[4] = target: T2, Prostaglandin G/H synthase 2 (Homo sapiens) (UniProt P35354); settings: at 100 µM
T2 sequence (whole entry): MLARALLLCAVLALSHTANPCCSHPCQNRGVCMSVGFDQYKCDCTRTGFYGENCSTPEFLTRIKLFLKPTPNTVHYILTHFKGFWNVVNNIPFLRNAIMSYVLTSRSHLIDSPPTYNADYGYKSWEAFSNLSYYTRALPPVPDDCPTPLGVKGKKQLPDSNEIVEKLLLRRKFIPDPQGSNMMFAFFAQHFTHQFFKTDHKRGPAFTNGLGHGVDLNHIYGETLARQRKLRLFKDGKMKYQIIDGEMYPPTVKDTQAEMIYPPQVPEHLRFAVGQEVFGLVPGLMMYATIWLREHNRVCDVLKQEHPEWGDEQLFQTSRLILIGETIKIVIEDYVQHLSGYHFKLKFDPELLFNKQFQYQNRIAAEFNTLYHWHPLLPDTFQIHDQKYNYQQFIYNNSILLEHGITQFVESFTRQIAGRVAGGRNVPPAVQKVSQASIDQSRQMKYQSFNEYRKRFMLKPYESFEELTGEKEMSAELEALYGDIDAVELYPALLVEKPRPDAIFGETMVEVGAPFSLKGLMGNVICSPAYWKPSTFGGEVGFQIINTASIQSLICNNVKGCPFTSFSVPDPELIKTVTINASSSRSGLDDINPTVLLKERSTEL

Rattus norvegicus [5] = experiment: Induction of mechanical allodynia in Sprague-Dawley rat assessed as decrease in withdrawal threshold at 100 ng administered as intraplantar injection by Von Frey assay relative to control; design: scale not given: the % may be the effect or the level left; settings: in vivo, other; outline: as §1
Rattus norvegicus [6] = experiment: Induction of mechanical allodynia in Sprague-Dawley rat assessed as decrease in ipsilateral hind paw withdrawal threshold administered as intraplantar injection measured up to 150 mins post dose by Von Frey assay; settings: in vivo, other, 2.5 h; outline: as §1
Rattus norvegicus [7] = experiment: Induction of mechanical allodynia in Sprague-Dawley rat assessed as decrease in contralateral hind paw withdrawal threshold at 3 ug administered as intraplantar injection measured up to 150 mins post dose by Von Frey assay; settings: in vivo, other, 2.5 h; outline: as §1
[8] = target: Transient receptor potential cation channel subfamily V member 1 (Mus musculus) (UniProt Q704Y3); experiment: Agonist activity at recombinant mouse TRPV1 expressed in HEK293 cells assessed as increase in calcium influx up to 10 uM measured for 380 sec by Fluo-4 dye based FLIPR assay; type: cell-based; outline: as §2

Activity [2]	inhibition [3]	inhibition [4]	Activity (Rattus norvegicus [5])	Activity (Rattus norvegicus [6])	Activity [8]	SMILES	Activity (Rattus norvegicus [1])	Activity (Rattus norvegicus [7])
Active	38.1%	1%	–	–	–	O=C(O)CC/C=C\C/C=C\C/C=C\C/C=C\C/C=C\C/C=C\CCO	Non-Toxic	–
–	–	–	60%	–	–	CCCCC[C@H](O)/C=C/[C@H]1[C@H](O)CC(=O)[C@@H]1C/C=C\CCCC(=O)O [DINOPROSTONE]	–	–
Active	37.1%	0%	–	–	–	O=C(O)CCC/C=C\C/C=C\C/C=C\C/C=C\C/C=C\CCO	Non-Toxic	–
–	27.5%	0%	–	Dose-dependent effect	inactive	O=C(O)CCC/C=C\C/C=C\C/C=C\C/C=C\CCCCCO	30%	Non-Toxic
